Results: ChEMBL document CHEMBL1132602, “Identification of novel classes of protein kinase inhibitors using combinatorial peptide chemistry based on functional genomics knowledge” (J Med Chem, 1999)
Starred links: 1 amine or outer side, 2 acyl side, 3 side chain; linkers in the order of their positions; H or OH if unused. Non-standard residues stand in square brackets, D forms with d. Residues, ends and D or L forms follow the SMILES beside them. X1 = O=C(C1CCC(N[*:1])CC1)[*:2]

Tests used:
CaM kinase II = CaM kinase II (Homo sapiens, UniProt Q13557+Q13555+Q13554+Q9UQM7); test: Inhibitory activity against CaMPKII (Calcium/calmodulin-dependent protein kinase type II); assay type: protein assay
[1] = Ratio of the inhibitory concentrations against CaMPKII and MLCK. IC50 (CaMPKII ) / IC50 (MLCK).
How it was run: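 Ratio of IC50 values from the two radiometric assays, both with 0.2 mM [γ-32P]ATP and 20 μM peptide substrate. CaMPKII was activated with 30 μM CaM and 2 mM CaCl2 and run 8 min. Chicken gizzard MLCK was activated with 1 μM CaM and 5 μM CaCl2 and run 20 min. Both at 25 °C, IC50 from 15–85% activity regression.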

[2] = molecular target: Myosin light chain kinase, smooth muscle (Gallus gallus, UniProt P11799); test: Inhibitory activity against MLCK (smooth muscle myosin light chain kinase)
Myosin light chain kinase, smooth muscle, sequence (P11799 whole entry): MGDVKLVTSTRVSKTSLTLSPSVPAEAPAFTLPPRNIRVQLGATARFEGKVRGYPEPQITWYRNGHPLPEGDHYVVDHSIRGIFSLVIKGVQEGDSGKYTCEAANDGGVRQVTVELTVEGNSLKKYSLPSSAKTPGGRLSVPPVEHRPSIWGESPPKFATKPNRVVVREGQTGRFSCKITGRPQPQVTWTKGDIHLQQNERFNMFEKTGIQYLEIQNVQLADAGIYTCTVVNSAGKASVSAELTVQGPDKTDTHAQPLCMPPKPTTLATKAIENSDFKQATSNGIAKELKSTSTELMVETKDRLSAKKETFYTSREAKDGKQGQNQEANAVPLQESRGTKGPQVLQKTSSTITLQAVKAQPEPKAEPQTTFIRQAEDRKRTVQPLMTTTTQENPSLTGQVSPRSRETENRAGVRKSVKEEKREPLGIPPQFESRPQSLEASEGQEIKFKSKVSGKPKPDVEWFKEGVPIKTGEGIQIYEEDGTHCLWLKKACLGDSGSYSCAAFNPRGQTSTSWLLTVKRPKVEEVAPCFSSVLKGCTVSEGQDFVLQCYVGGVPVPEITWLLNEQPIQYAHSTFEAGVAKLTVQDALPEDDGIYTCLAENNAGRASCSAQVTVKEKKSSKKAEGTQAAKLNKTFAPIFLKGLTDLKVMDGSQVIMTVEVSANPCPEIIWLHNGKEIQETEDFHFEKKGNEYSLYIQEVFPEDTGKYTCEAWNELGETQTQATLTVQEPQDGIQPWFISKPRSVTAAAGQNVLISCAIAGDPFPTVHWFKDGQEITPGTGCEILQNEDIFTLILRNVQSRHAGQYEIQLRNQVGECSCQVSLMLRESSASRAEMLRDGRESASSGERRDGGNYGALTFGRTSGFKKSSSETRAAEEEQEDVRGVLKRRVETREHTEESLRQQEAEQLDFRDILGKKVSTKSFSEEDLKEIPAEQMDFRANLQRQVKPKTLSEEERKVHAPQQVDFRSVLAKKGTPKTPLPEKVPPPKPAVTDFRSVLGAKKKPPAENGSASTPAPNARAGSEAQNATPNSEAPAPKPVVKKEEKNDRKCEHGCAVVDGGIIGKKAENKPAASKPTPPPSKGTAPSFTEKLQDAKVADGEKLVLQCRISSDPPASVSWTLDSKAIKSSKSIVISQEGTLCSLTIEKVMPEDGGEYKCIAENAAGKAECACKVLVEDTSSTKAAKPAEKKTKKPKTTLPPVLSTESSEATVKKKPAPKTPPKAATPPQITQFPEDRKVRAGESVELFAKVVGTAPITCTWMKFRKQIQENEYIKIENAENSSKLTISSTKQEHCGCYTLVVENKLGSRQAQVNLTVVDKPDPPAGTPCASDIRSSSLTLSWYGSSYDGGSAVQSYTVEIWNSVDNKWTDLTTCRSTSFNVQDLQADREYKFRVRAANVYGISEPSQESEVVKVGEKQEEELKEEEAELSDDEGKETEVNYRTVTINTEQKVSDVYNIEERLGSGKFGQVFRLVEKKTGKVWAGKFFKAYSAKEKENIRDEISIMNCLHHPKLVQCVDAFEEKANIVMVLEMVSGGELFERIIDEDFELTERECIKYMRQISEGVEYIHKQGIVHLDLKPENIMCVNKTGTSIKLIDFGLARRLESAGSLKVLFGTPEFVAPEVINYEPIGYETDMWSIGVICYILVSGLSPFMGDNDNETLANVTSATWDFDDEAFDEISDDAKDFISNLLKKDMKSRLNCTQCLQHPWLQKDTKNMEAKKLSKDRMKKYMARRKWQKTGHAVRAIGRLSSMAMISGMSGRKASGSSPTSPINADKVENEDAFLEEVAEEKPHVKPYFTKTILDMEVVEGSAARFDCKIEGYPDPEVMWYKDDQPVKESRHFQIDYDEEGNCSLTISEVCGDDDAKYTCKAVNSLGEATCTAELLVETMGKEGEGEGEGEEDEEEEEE

| Molecule | IC50 (CaM kinase II) [µM] | Ratio [1] | IC50 [2] [nM] |
| --- | --- | --- | --- |
| H-RKKYKMRRK-NH2 [listing 1 of 2 here] | > 200 | > 1250 | – |
| H-RKKYKNRRK-NH2 [listing 1 of 2 here] | – | – | 290 |
| CC[C@@H](C)[C@H](NC(=O)[C@H](CCCCN)NC(=O)[C@H](Cc1ccc(O)cc1)NC(=O)[C@H](CCCCN)NC(=O)[C@H](CCCCN)NC(=O)[C@@H](N)CCCN=C(N)N)C(=O)N[C@@H](CCCN=C(N)N)C(=O)N[C@@H](CCCN=C(N)N)C(=O)N[C@@H](CCCCN)C(N)=O | – | 359 | – |
| H-RKKYKKRRK-NH2 | > 200 | > 909 | 220 |
| C[C@H](O)[C@H](NC(=O)[C@H](CCCCN)NC(=O)[C@H](Cc1ccc(O)cc1)NC(=O)[C@H](CCCCN)NC(=O)[C@H](CCCCN)NC(=O)[C@@H](N)CCCN=C(N)N)C(=O)N[C@@H](CCCN=C(N)N)C(=O)N[C@@H](CCCN=C(N)N)C(=O)N[C@@H](CCCCN)C(N)=O | – | > 274 | – |
| H-RKKYKERRK-NH2 | > 200 | > 230 | 870 |
| H-RKKYKWRRK-NH2 | 26.7 | 134 | 200 |
| H-RKKYKARRK-NH2 | > 200 | > 476 | 420 |
| H-RKKYKGRRK-NH2 [listing 1 of 2 here] | – | – | 310 |
| NCCCC[C@H](NC(=O)[C@H](CCCN=C(N)N)NC(=O)[C@H](CCCN=C(N)N)NC(=O)C1CCC(NC(=O)[C@H](CCCCN)NC(=O)[C@H](Cc2ccc(O)cc2)NC(=O)[C@H](CCCCN)NC(=O)[C@H](CCCCN)NC(=O)[C@@H](N)CCCN=C(N)N)CC1)C(N)=O (stereo not given in full) (H-RKKYK[X1]RRK-NH2) | > 200 | > 741 | 270 |
| NCCCC[C@H](NC(=O)[C@H](CCCN=C(N)N)NC(=O)[C@H](CCCN=C(N)N)NC(=O)[C@H](Cc1ccc(O)cc1)NC(=O)C1CCC(NC(=O)C2CCC(NC(=O)[C@H](CCCCN)NC(=O)[C@H](CCCCN)NC(=O)[C@@H](N)CCCN=C(N)N)CC2)CC1)C(N)=O (stereo not given in full) (H-RKK[X1][X1]YRRK-NH2) | > 200 | > 67 | – |
| N=C(N)NCCC[C@H](NC(=O)C1CCC(NC(=O)C2CCC(NC(=O)C3CCC(NC(=O)[C@H](CCCCN)NC(=O)[C@H](CCCCN)NC(=O)[C@@H](N)CCCNC(=N)N)CC3)CC2)CC1)C(=O)N[C@@H](CCCNC(=N)N)C(=O)N[C@@H](CCCCN)C(N)=O (stereo not given in full) (H-RKK[X1][X1][X1]RRK-NH2) | – | – | 20000 |
| C[C@@H](O)[C@H](NC(=O)[C@H](CCCCN)NC(=O)[C@H](Cc1ccc(O)cc1)NC(=O)[C@H](CCCCN)NC(=O)[C@H](CCCCN)NC(=O)[C@@H](N)CCCN=C(N)N)C(=O)N[C@@H](CCCN=C(N)N)C(=O)N[C@@H](CCCN=C(N)N)C(=O)N[C@@H](CCCCN)C(N)=O | > 200 | – | 730 |
| CC[C@H](C)[C@H](NC(=O)[C@H](CCCCN)NC(=O)[C@H](Cc1ccc(O)cc1)NC(=O)[C@H](CCCCN)NC(=O)[C@H](CCCCN)NC(=O)[C@@H](N)CCCNC(=N)N)C(=O)N[C@@H](CCCNC(=N)N)C(=O)N[C@@H](CCCNC(=N)N)C(=O)N[C@@H](CCCCN)C(N)=O | 57.4 | – | 160 |
| N=C(N)NCCC[C@H](NC(=O)[C@H](CCCNC(=N)N)NC(=O)[C@H](Cc1ccc(O)cc1)NC(=O)C1CCC(NC(=O)C2CCC(NC(=O)[C@H](CCCCN)NC(=O)[C@H](CCCCN)NC(=O)[C@@H](N)CCCNC(=N)N)CC2)CC1)C(=O)N[C@@H](CCCCN)C(N)=O (stereo not given in full) (H-RKK[X1][X1]YRRK-NH2) | – | – | 2970 |
| NCCCC[C@H](NC(=O)[C@H](CCCN=C(N)N)NC(=O)[C@H](CCCN=C(N)N)NC(=O)[C@H](Cc1ccc(O)cc1)NC(=O)C1CCC(NC(=O)[C@H](Cc2ccc(O)cc2)NC(=O)[C@H](CCCCN)NC(=O)[C@H](CCCCN)NC(=O)[C@@H](N)CCCN=C(N)N)CC1)C(N)=O (stereo not given in full) (H-RKKY[X1]YRRK-NH2) | > 200 | > 5000 | 40 |
| H-RKKYKMRRK-NH2 [listing 2 of 2 here] | – | – | 160 |

| Molecule | IC50 (CaM kinase II) [µM] | Ratio [1] | IC50 [2] [nM] |
| --- | --- | --- | --- |
| NCCCC[C@H](NC(=O)[C@H](CCCN=C(N)N)NC(=O)[C@H](CCCN=C(N)N)NC(=O)C1CCC(NC(=O)[C@H](CCCCN)NC(=O)C2CCC(NC(=O)[C@H](CCCCN)NC(=O)[C@H](CCCCN)NC(=O)[C@@H](N)CCCN=C(N)N)CC2)CC1)C(N)=O (stereo not given in full) (H-RKK[X1]K[X1]RRK-NH2) | > 200 | > 10 | 20000 |
| H-RKKYKVRRK-NH2 [listing 1 of 2 here] | > 200 | > 556 | – |
| NCCCC[C@H](NC(=O)[C@H](CCCN=C(N)N)NC(=O)[C@H](CCCN=C(N)N)NC(=O)[C@H](Cc1ccc(O)cc1)NC(=O)[C@H](CCCCN)NC(=O)C1CCC(NC(=O)[C@H](CCCCN)NC(=O)[C@H](CCCCN)NC(=O)[C@@H](N)CCCN=C(N)N)CC1)C(N)=O (stereo not given in full) (H-RKK[X1]KYRRK-NH2) | > 200 | > 192 | 1040 |
| H-RKKYKDRRK-NH2 | > 200 | > 328 | 610 |
| NCCCC[C@H](NC(=O)[C@H](CCCN=C(N)N)NC(=O)[C@H](CCCN=C(N)N)NC(=O)C1CCC(NC(=O)C2CCC(NC(=O)[C@H](Cc3ccc(O)cc3)NC(=O)[C@H](CCCCN)NC(=O)[C@H](CCCCN)NC(=O)[C@@H](N)CCCN=C(N)N)CC2)CC1)C(N)=O (stereo not given in full) (H-RKKY[X1][X1]RRK-NH2) | > 200 | > 1820 | 110 |
| H-RKKYKSRRK-NH2 [listing 1 of 2 here] | – | – | 150 |
| H-RKKYKGRRK-NH2 [listing 2 of 2 here] | > 200 | > 645 | – |
| H-RKKYKQRRK-NH2 | > 200 | > 667 | 300 |
| H-RKKYKPRRK-NH2 | > 200 | > 1670 | 120 |
| H-RKKYKHRRK-NH2 | 16.2 | 56 | 290 |
| H-RKKYKYRRK-NH2 | > 200 | > 4000 | 50 |
| H-RKKYKSRRK-NH2 [listing 2 of 2 here] | > 200 | > 1330 | – |
| H-RKKYKVRRK-NH2 [listing 2 of 2 here] | – | – | 360 |
| H-RKKYKLRRK-NH2 | 132 | 413 | 320 |
| H-RKKYKFRRK-NH2 | > 200 | > 1330 | 150 |
| H-RKKYKNRRK-NH2 [listing 2 of 2 here] | > 200 | > 690 | – |
| NCCCC[C@H](NC(=O)[C@H](CCCN=C(N)N)NC(=O)[C@H](CCCN=C(N)N)NC(=O)C1CCC(NC(=O)C2CCC(NC(=O)C3CCC(NC(=O)[C@H](CCCCN)NC(=O)[C@H](CCCCN)NC(=O)[C@@H](N)CCCN=C(N)N)CC3)CC2)CC1)C(N)=O (stereo not given in full) (H-RKK[X1][X1][X1]RRK-NH2) | > 200 | > 10 | – |
